Measured values as given in ChEMBL document CHEMBL1129319, “Design and synthesis of new linear and cyclic bradykinin antagonists” (J Med Chem, 1996).
Activity calls are given as the source filed them. The calls are words filed in the database; no cut-off is given here. Numbered stars: 1 amine (or outer) side, 2 acyl side, 3 side chain; on linkers, the order of the positions; unused ones are H or OH. Square brackets hold non-standard residues; d marks the D form. Peptide text beside a SMILES is read from it. * marks the point of attachment. ξ: configuration not given here. X1 = NC(N)=NCCC[C@@H](NC(=O)[C@H](Cc1ccccc1)NC(=O)N1CCC[C@H]1C(=O)[C@H](CO)N*)C(=O)O; Pentanoyl(5-guanidino) = NC(N)=NCCCCC(=O)*; Butanoyl(4-guanidino) = N=C(N)NCCCC(=O)*; Oic(3aξ,7aξ) = O=C(O)[C@@H]1CC2CCCCC2N1; NH(CH2)9CO = O=C(CCCCCCCCCN[*:1])[*:2]; Tic = O=C(O)[C@@H]1Cc2ccccc2CN1; 2Thi = N[C@@H](Cc1cccs1)C(=O)O; X2 = N=C(N)NCCCCCC(=O)*; GABA = NCCCC(=O)O

How the values were obtained:
B2 bradykinin receptor = target: T1, B2 bradykinin receptor (Oryctolagus cuniculus, UniProt Q28642); experiment: In vitro antagonistic activity against kinin-induced rabbit jugular vein contraction.; format: functional; details: for Kb: read-out: pA2 (converted)
T1 sequence (Q28642 whole entry): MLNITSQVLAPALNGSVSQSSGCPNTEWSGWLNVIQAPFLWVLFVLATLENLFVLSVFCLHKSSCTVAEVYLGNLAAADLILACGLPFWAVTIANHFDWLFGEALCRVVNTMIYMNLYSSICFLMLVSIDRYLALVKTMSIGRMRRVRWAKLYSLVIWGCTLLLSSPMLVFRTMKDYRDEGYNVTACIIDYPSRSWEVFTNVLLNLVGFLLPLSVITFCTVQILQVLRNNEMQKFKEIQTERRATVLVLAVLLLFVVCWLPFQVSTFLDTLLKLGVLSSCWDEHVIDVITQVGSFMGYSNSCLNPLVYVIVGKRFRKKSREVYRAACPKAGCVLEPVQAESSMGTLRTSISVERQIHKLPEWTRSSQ
How it was run: (§1)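 Rabbit jugular vein rings (B2 tissue), reference KCl 60 mM contraction then 45 min rest; antagonist, usually 10-7, 10^-6 and 10^-5 M, incubated 45 min before cumulative bradykinin; one curve per ring; pA2 by Tallarida's method with Schild slope constrained to unity, or pKB from EC50 ratio when activity appeared only at 10^-5 M.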

[1] = target: T2, B2 bradykinin receptor (Homo sapiens) (UniProt P30411); experiment: Antagonistic activity against bradykinin B2 receptor as human umbilical vein contraction; in = inactive at 10e-5M; format: functional, tissue-based
T2 sequence (whole entry): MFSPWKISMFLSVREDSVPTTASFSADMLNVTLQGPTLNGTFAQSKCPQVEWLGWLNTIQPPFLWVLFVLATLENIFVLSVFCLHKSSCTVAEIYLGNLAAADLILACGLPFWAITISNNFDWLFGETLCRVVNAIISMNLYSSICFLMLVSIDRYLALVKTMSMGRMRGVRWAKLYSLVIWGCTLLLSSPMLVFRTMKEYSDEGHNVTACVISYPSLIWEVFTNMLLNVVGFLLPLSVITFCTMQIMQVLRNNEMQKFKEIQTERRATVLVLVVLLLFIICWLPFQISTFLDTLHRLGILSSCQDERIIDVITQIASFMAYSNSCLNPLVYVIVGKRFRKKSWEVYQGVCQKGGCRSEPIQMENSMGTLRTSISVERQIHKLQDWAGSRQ
How it was run: (§2)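 Endothelium-denuded human umbilical vein rings in Krebs (37 °C, 95% O2/5% CO2, pH 7.40), 2-4 g load, pretreated with indomethacin 5 × 10^-6 M and L-nitroarginine 10^-4 M; antagonist incubated 45 min before a single cumulative bradykinin curve per ring; isometric contraction as % of KCl (60 mM) reference; pKB from KB = [Ant]/(concentration ratio − 1).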

[2] = target: T3, B2 bradykinin receptor (Oryctolagus cuniculus) (UniProt Q28642); experiment: In vitro antagonistic activity against kinin-induced rabbit jugular vein contraction by bradykinin B2 receptor; in = inactive at 10e-5M; format: functional; how it was run: as §1
T3 sequence (whole entry): T1 sequence (Q28642 whole entry)

[3] = target: T2, B2 bradykinin receptor (Homo sapiens); experiment: Antagonistic activity against bradykinin B2 receptor as human umbilical vein contraction; format: functional, tissue-based; how it was run: as §2
[4] = target: T3, B2 bradykinin receptor (Oryctolagus cuniculus); experiment: In vitro antagonistic activity against kinin-induced rabbit jugular vein contraction by bradykinin B2 receptor; in = inactive at 10e-5M.; format: functional; how it was run: as §1

| Structure (SMILES) | Kb (B2 bradykinin receptor) [nM] | further results |
| --- | --- | --- |
| C[C@@H]1NC(=O)CCCNC(=O)[C@H](CCCN=C(N)N)NC(=O)[C@@H]2CC3CCCCC3N2C(=O)[C@H]2Cc3ccccc3CN2C(=O)[C@H](CO)NC1=O (some centres undefined) | 309 | – |
| NCCCC(=O)N[C@@H](Cc1cccs1)C(=O)N1Cc2ccccc2C[C@H]1C(=O)N1C2CCCCC2C[C@H]1C(=O)N[C@@H](CCCN=C(N)N)C(=O)O (some centres undefined) (H-[GABA][2Thi][Tic][Oic(3aξ,7aξ)]R-OH) | 251 | pKb [1]: inactive |
| N=C(N)NCCCCC(=O)N[C@@H](Cc1cccs1)C(=O)N1Cc2ccccc2C[C@H]1C(=O)N1C2CCCCC2C[C@H]1C(=O)N[C@@H](CCCNC(=N)N)C(=O)O (some centres undefined) ({Pentanoyl(5-guanidino)}-[2Thi][Tic][Oic(3aξ,7aξ)]R-OH) | 3020 | – |
| NC(N)=NCCC[C@H](NC(=O)[C@@H]1CC2CCCCC2N1C(=O)[C@@H]1Cc2ccccc2CN1C(=O)[C@H](CO)NC(=O)[C@@H](N)Cc1cccs1)C(=O)O (some centres undefined) (H-[2Thi]S[Tic][Oic(3aξ,7aξ)]R-OH) | – | pA2 [2]: inactive |
| NC(N)=NCCC[C@H](NC(=O)[C@@H]1CC2CCCCC2N1C(=O)[C@@H]1Cc2ccccc2CN1C(=O)[C@H](CO)NC(=O)[C@@H](N)Cc1ccccc1)C(=O)O (some centres undefined) (H-FS[Tic][Oic(3aξ,7aξ)]R-OH) | 912 | – |
| NCCCC(=O)N[C@@H](Cc1ccccc1)C(=O)N1Cc2ccccc2C[C@H]1C(=O)N1C2CCCCC2C[C@H]1C(=O)N[C@@H](CCCN=C(N)N)C(=O)O (some centres undefined) (H-[GABA]F[Tic][Oic(3aξ,7aξ)]R-OH) | 363 | – |
| NC(N)=NCCC[C@H](NC(=O)[C@@H](Cc1ccccc1)NC(=O)[C@@H](N)CCCN=C(N)N)C(=O)N1CCC[C@H]1C(=O)N1CCC[C@H]1C(=O)NCC(=O)N[C@@H](Cc1ccccc1)C(=O)N[C@@H](CO)C(=O)[C@@H]1CCCN1C(=O)N[C@@H](Cc1ccccc1)C(=O)N[C@H](CCCN=C(N)N)C(=O)O (H-R[dF]RPPGF-X1) | – | pKb [3]: 5.16 |
| C[C@@H]1NC(=O)[C@@H](Cc2ccccc2)NC(=O)CCCNC(=O)[C@H](CCCN=C(N)N)NC(=O)[C@@H]2CC3CCCCC3N2C(=O)[C@H]2Cc3ccccc3CN2C1=O (some centres undefined) | – | pA2 [4]: inactive |
| C[C@@H]1NC(=O)[C@H](Cc2c[nH]c3ccccc23)NC(=O)CCCNC(=O)[C@H](CCCN=C(N)N)NC(=O)[C@@H]2CC3CCCCC3N2C(=O)[C@H]2Cc3ccccc3CN2C1=O (some centres undefined) | 490 | – |
| NCC(=O)N[C@@H](Cc1cccs1)C(=O)N1Cc2ccccc2C[C@H]1C(=O)N1C2CCCCC2C[C@H]1C(=O)N[C@@H](CCCN=C(N)N)C(=O)O (some centres undefined) (H-G[2Thi][Tic][Oic(3aξ,7aξ)]R-OH) | – | pKb [3]: 4.79; pA2 [4]: inactive |
| C[C@@H]1NC(=O)[C@H](Cc2cccs2)NC(=O)CCCNC(=O)[C@H](CCCN=C(N)N)NC(=O)[C@@H]2CC3CCCCC3N2C(=O)[C@H]2Cc3ccccc3CN2C1=O (some centres undefined) | 63.1 | – |
| N=C(N)NCCC[C@@H]1NC(=O)[C@@H]2CC3CCCCC3N2C(=O)[C@H]2Cc3ccccc3CN2C(=O)[C@H](CO)NC(=O)[C@@H]2Cc3ccccc3CN2C(=O)CCCNC1=O (some centres undefined) | 437 | – |
| N=C(N)NCCC[C@@H]1NC(=O)[C@H](CCCNC(=N)N)NC(=O)[C@@H]2CC3CCCCC3N2C(=O)[C@H]2Cc3ccccc3CN2C(=O)[C@H](Cc2cccs2)NC1=O (some centres undefined) | 75.9 | – |
| N=C(N)NCCC[C@@H]1NC(=O)[C@@H]2CC3CCCCC3N2C(=O)[C@H]2Cc3ccccc3CN2C(=O)[C@H](Cc2ccccc2)NC(=O)CNC1=O (some centres undefined) | 117 | pKb [3]: 5.13 |
| N=C(N)NCCC[C@@H]1NC(=O)[C@@H]2CC3CCCCC3N2C(=O)[C@H]2Cc3ccccc3CN2C(=O)[C@H](CO)NC(=O)[C@H](c2ccccc2)NC(=O)CCCNC1=O (some centres undefined) | 537 | – |
| CN1CC(=O)N[C@@H](Cc2cccs2)C(=O)N2Cc3ccccc3C[C@@H]2C(=O)N2C3CCCCC3C[C@H]2C(=O)N[C@@H](CCCN=C(N)N)C1=O (some centres undefined) | 219 | – |
| N=C(N)NCCC[C@@H]1NC(=O)[C@@H]2CC3CCCCC3N2C(=O)[C@H]2Cc3ccccc3CN2C(=O)[C@H](CO)NC(=O)[C@H](Cc2cccs2)NC(=O)CCCNC1=O (some centres undefined) | 45.7 | – |
| N=C(N)NCCC[C@H](NC(=O)[C@@H]1CC2CCCCC2N1C(=O)[C@@H]1Cc2ccccc2CN1C(=O)[C@H](CO)NC(=O)[C@@H]1Cc2ccccc2CN1)C(=O)O (some centres undefined) (H-[Tic]S[Tic][Oic(3aξ,7aξ)]R-OH) | – | pA2 [2]: inactive |
| NCCCCCCCCCC(=O)N[C@@H](Cc1cccs1)C(=O)N1Cc2ccccc2C[C@H]1C(=O)N1C2CCCCC2C[C@H]1C(=O)N[C@@H](CCCN=C(N)N)C(=O)O (some centres undefined) ({NH(CH2)9CO}-[2Thi][Tic][Oic(3aξ,7aξ)]R-OH) | 468 | – |
| NC(N)=NCCC[C@H](NC(=O)[C@@H]1CC2CCCCC2N1C(=O)[C@@H]1Cc2ccccc2CN1C(=O)[C@H](Cc1cccs1)NC(=O)[C@@H](N)CCCN=C(N)N)C(=O)O (some centres undefined) (H-R[2Thi][Tic][Oic(3aξ,7aξ)]R-OH) | 794 | – |
| NC(N)=NCCC[C@@H]1NC(=O)[C@@H]2CC3CCCCC3N2C(=O)[C@H]2Cc3ccccc3CN2C(=O)[C@H](CO)NC(=O)[C@H](Cc2cccs2)NC(=O)CCNC1=O (some centres undefined) | 75.9 | – |
| N=C(N)NCCC[C@@H]1NC(=O)[C@@H]2CC3CCCCC3N2C(=O)[C@H]2Cc3ccccc3CN2C(=O)[C@H](Cc2cccs2)NC(=O)CCCNC1=O (some centres undefined) | 324 | pKb [1]: inactive |
| N=C(N)NCCCC(=O)N[C@@H](Cc1cccs1)C(=O)N1Cc2ccccc2C[C@H]1C(=O)N1C2CCCCC2C[C@H]1C(=O)N[C@@H](CCCNC(=N)N)C(=O)O (some centres undefined) ({Butanoyl(4-guanidino)}-[2Thi][Tic][Oic(3aξ,7aξ)]R-OH) | – | pA2 [4]: inactive |
| C[C@@H]1NC(=O)CNC(=O)[C@H](CCCN=C(N)N)NC(=O)[C@@H]2CC3CCCCC3N2C(=O)[C@H]2Cc3ccccc3CN2C1=O (some centres undefined) | 240 | – |
| N=C(N)NCCC[C@@H]1NC(=O)[C@@H]2CC3CCCCC3N2C(=O)[C@H]2Cc3ccccc3CN2C(=O)[C@H](Cc2cccs2)NC(=O)CNC1=O (some centres undefined) | 40.7 | pKb [3]: 4.93 |
| NCCCC[C@@H]1NC(=O)[C@H](CCCN=C(N)N)NC(=O)[C@@H]2C[C@@H]3CCCC[C@@H]3N2C(=O)[C@H]2Cc3ccccc3CN2C(=O)[C@H](Cc2cccs2)NC1=O | – | pA2 (B2 bradykinin receptor): 6.84 |
| NCC(=O)N[C@@H](Cc1ccccc1)C(=O)N1Cc2ccccc2C[C@H]1C(=O)N1C2CCCCC2C[C@H]1C(=O)N[C@@H](CCCN=C(N)N)C(=O)O (some centres undefined) (H-GF[Tic][Oic(3aξ,7aξ)]R-OH) | 851 | pKb [1]: inactive |
| N=C(N)NCCCCCC(=O)N[C@@H](Cc1cccs1)C(=O)N1Cc2ccccc2C[C@H]1C(=O)N1C2CCCCC2C[C@H]1C(=O)N[C@@H](CCCNC(=N)N)C(=O)O (some centres undefined) (X2-[2Thi][Tic][Oic(3aξ,7aξ)]R-OH) | 3390 | – |
